Each block holds one compound with its values, some of them ahead of it. Calls of active or inactive are those of the source. No cut-off for these calls is given here.
How the values were obtained:
[1] = Drug metabolism at 2 mM at pH 1.7 at room temperature after 28 days by 31P NMR method; format: physicochemical; settings: read-out: Drug metabolism
[2] = Drug level treated with UTP 5'-O-Palpha,alpha-dithiophosphate-beta,gamma-methylene at 2 mM at pH 11.7 at room temperature after 25 days by 31P NMR method; format: physicochemical; settings: pH 11.7, 600 h, 2000 µM
[3] = Drug level treated with UTP 5'-O-Palpha,alpha-dithiophosphate-beta,gamma-methylene at 2 mM at pH 1.7 at room temperature after 25 days by 31P NMR method; format: physicochemical; settings: pH 1.7, 600 h, 2000 µM
[4] = Drug metabolism at 2 mM at acidic pH after 5 days by 31P NMR method; format: physicochemical; settings: read-out: Drug metabolism
[5] = Drug metabolism at 2 mM at pH 1.7 at room temperature after 20 days by 31P NMR method; format: physicochemical; settings: read-out: Drug metabolism
[6] = Drug metabolism at 2 mM at basic pH after 5 days by 31P NMR method; format: physicochemical; settings: read-out: Drug metabolism
[7] = Drug metabolism at 2 mM at pH 11.7 at room temperature after 20 days by 31P NMR method; format: physicochemical; settings: read-out: Drug metabolism
[8] = target: P2Y purinoceptor 4 (Homo sapiens) (UniProt P51582); experiment: Agonist activity at recombinant human P2RY4 expressed in AD293 cells assessed as increase in intracellular calcium levels by Fluo-4/AM dye-based spectrofluorometer; format: functional, cell-based
Summary of the method: (§1)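 Human P2Y2, P2Y4 or P2Y6 receptor stably expressed in AD293 cells. Compound at 100 μM. Agonism read as change in intracellular calcium (Δ[Ca2+]i), with UDP or UTP as control.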

[9] = target: P2Y purinoceptor 6 (Homo sapiens) (UniProt Q15077); experiment: Agonist activity at recombinant human P2RY6 expressed in AD293 cells assessed as increase in intracellular IP1 levels; format: functional, cell-based
Summary of the method: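 Human P2Y6 receptor stably expressed in AD293 cells. Compound at 100 μM. Gq activation read as accumulation of inositol 1-phosphate (IP1).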

[10] = target: P2Y purinoceptor 6 (Homo sapiens) (UniProt Q15077); experiment: Agonist activity at recombinant human P2RY6 expressed in AD293 cells assessed as increase in intracellular calcium levels by Fluo-4/AM dye-based spectrofluorometer; format: functional, cell-based; summary of the method: as §1
[11] = target: P2Y purinoceptor 2 (Homo sapiens) (UniProt P41231); experiment: Agonist activity at recombinant human P2RY2 expressed in AD293 cells assessed as increase in intracellular calcium levels by Fluo-4/AM dye-based spectrofluorometer; format: functional, cell-based; summary of the method: as §1
[12] = target: T1, Ectonucleotide pyrophosphatase/phosphodiesterase family member 1 (Homo sapiens) (UniProt P22413); experiment: Inhibition of human NPP1 at 100 uM using ATP as substrate preincubated for 3 mins followed by substrate addition measured after 25 mins
T1 sequence (whole entry): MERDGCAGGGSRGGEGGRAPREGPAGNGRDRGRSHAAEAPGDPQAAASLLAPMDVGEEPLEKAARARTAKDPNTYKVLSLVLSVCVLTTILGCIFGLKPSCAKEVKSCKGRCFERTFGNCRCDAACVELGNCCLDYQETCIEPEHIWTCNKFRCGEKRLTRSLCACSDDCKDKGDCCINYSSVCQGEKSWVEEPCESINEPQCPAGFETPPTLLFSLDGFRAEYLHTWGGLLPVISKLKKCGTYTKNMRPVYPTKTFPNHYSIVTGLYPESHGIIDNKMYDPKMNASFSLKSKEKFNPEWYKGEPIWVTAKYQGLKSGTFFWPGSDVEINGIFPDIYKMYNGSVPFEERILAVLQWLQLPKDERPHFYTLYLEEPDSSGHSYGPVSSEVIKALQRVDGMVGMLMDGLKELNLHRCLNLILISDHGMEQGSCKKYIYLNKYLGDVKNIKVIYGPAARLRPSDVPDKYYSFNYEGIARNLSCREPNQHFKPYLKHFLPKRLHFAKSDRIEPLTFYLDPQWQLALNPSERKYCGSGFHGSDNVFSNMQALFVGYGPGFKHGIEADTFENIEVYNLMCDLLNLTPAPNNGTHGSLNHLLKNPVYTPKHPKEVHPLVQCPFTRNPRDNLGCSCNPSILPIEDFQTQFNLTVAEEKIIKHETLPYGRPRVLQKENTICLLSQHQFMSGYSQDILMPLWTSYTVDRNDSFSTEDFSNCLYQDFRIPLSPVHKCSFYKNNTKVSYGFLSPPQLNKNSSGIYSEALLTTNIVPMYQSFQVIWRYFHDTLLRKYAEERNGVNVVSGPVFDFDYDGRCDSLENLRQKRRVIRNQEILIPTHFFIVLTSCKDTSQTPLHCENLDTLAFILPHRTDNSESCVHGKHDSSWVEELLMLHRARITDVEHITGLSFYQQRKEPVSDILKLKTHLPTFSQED
Summary of the method: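 Human NPP1 cell lysate in mM 1 CaCl2, 140 NaCl, 5 KCl, 50 Tris pH 8.5, 37 °C. Compound at 100 μM, 3 min preincubation, 100 μM ATP substrate. Stopped after 25 min by heating 2 min at 95 °C. Pyrophosphate measured with a commercial kit.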

[13] = Stability of the compound assessed as air oxidation at room temperature at 1.8 mM after 3 weeks by 31P NMR method; format: physicochemical; settings: 504 h, 1800 µM
[14] = target: T2, Ectonucleoside triphosphate diphosphohydrolase 3 (Homo sapiens) (UniProt O75355); experiment: Inhibition of human NTPDase3 at 100 uM using ATP as substrate preincubated for 3 mins followed by substrate addition measured after 10 mins by malachite green reagent-based assay
T2 sequence (whole entry): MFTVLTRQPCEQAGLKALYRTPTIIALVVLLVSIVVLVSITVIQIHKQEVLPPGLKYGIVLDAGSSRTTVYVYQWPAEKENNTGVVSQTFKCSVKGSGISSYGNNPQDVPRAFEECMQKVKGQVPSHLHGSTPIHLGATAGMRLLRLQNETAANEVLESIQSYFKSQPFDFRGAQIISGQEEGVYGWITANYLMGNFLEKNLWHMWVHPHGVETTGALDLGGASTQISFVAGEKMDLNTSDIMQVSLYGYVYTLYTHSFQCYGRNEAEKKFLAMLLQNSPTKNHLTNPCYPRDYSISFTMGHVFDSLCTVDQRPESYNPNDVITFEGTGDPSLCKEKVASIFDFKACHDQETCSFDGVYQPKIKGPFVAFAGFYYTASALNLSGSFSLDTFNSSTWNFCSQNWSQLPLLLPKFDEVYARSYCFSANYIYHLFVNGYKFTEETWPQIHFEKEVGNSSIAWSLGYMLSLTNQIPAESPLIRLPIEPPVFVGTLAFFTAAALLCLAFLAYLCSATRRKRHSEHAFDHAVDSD
Summary of the method: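 Compound at 100 μM, 3 min preincubation, 100 μM ATP, 10 min. Stopped with malachite green; Pi read at 630 nm. Blank with enzyme added after stop subtracted. Activity with ATP alone taken as 100%.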

[15] = target: T1, Ectonucleotide pyrophosphatase/phosphodiesterase family member 1 (Homo sapiens); experiment: Inhibition of human NPP1 at 100 uM using pNP-TMP as substrate preincubated for 3 mins followed by substrate addition measured after 15 mins relative to control
Summary of the method: (§2)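 Human NPP1 (4−5 μg) or NPP3 (12−14 μg) cell lysate in mM 1 CaCl2, 140 NaCl, 5 KCl, 50 Tris pH 8.5, 37 °C. Compound at 100 μM, 3 min preincubation, 100 μM pNP-TMP substrate. p-Nitrophenol read at 405 nm after 15 min. Blank with enzyme added at end subtracted. Activity without compound taken as 100%. At least two independent experiments in triplicate.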

[16] = target: T3, Ectonucleotide pyrophosphatase/phosphodiesterase family member 3 (Homo sapiens) (UniProt O14638); experiment: Inhibition of human NPP3 at 100 uM using pNP-TMP as substrate preincubated for 3 mins followed by substrate addition measured after 15 mins; summary of the method: as §2
T3 sequence (whole entry): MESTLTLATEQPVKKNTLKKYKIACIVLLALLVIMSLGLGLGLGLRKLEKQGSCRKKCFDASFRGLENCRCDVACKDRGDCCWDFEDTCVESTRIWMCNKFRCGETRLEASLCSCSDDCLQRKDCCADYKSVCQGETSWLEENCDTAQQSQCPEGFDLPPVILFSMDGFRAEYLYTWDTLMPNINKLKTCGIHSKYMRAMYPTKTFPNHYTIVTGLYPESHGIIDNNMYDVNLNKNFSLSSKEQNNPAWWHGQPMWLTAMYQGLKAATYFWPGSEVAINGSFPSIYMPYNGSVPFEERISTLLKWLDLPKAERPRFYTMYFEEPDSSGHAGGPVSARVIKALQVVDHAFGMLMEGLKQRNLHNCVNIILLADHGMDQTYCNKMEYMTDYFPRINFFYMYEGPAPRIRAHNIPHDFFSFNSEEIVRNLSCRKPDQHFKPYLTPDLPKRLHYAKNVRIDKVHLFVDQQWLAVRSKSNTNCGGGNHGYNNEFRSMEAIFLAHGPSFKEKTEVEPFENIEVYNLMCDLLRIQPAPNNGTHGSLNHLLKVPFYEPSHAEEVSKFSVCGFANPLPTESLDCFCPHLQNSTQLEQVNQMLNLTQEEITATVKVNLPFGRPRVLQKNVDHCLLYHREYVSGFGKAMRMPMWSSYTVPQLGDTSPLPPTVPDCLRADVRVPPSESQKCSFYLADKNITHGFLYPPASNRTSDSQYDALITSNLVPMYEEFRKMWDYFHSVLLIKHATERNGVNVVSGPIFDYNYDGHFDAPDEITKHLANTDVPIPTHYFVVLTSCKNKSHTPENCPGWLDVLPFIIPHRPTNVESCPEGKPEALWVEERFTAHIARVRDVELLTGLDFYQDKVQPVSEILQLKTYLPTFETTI

[17] = Drug level treated with UTP 5'-O-Palpha,alpha-dithiophosphate at 2 mM at pH 11.7 at room temperature after 25 days by 31P NMR method; format: physicochemical; settings: pH 11.7, 600 h, 2000 µM
[18] = Drug level treated with diuridine 5'-O-Palpha,alpha,5''-O-Palpha,alpha-tetrathiotetraphosphate at 2 mM at pD 12.6 at room temperature after 16 days by 31P NMR method; format: physicochemical; settings: 384 h, 2000 µM
[19] = Half life of the compound at pH 7.4; format: physicochemical

P2Y purinoceptor 6 (Homo sapiens), sequence (Q15077 whole entry): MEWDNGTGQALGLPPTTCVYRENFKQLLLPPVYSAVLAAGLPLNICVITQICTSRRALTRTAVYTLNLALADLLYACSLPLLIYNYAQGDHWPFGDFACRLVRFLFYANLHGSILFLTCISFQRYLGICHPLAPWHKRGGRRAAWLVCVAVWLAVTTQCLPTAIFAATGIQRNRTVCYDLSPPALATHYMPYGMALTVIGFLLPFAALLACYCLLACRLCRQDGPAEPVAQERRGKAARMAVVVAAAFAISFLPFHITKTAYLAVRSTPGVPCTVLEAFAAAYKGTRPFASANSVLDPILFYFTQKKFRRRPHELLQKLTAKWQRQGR
P2Y purinoceptor 4 (Homo sapiens), sequence (P51582 whole entry): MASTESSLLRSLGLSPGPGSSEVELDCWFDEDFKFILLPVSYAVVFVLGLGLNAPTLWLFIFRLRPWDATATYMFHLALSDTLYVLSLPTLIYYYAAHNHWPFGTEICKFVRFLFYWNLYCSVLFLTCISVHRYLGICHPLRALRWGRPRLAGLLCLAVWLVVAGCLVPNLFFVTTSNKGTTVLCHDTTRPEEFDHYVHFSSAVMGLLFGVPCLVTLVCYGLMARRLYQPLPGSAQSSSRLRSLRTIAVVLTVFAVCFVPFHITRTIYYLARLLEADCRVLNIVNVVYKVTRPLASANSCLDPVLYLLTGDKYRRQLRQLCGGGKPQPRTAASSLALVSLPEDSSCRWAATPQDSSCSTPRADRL
P2Y purinoceptor 2 (Homo sapiens), sequence (P41231 whole entry): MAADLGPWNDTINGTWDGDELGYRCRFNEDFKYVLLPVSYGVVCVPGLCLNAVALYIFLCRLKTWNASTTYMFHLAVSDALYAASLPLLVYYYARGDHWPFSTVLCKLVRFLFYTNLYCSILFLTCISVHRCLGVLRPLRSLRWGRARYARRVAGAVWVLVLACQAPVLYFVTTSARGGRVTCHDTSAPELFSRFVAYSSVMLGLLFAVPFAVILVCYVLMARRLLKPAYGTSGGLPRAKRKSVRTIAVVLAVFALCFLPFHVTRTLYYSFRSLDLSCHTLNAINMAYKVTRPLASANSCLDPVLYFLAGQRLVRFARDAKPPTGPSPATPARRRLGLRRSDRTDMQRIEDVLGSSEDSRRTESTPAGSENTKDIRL

degraded at 672 h, 2000 µM [1]: 7%
Structure (SMILES): O=c1ccn([C@@H]2O[C@H](COP(=O)(O)OP(=O)(O)O)[C@@H](O)[C@H]2O)c(=O)[nH]1 [URIDINE_DIPHOSPHATE]

Drug metabolism [2]: Metabolite_Detected | Drug metabolism [3]: Metabolite_Detected
Structure (SMILES): O=P(O)(O)CP(=O)(O)O [MEDRONIC ACID]

degraded at 120 h, 2000 µM [4]: 5% | degraded at 480 h, 2000 µM [5]: 11% | degraded at 120 h, 2000 µM [6]: 8% | degraded at 480 h, 2000 µM [7]: 10%
Structure (SMILES): O=c1ccn([C@@H]2O[C@H](COP(=O)(O)OP(=O)(O)OP(=O)(O)O)[C@@H](O)[C@H]2O)c(=O)[nH]1 [URIDINE TRIPHOSPHATE]

Structure (SMILES): O=c1ccn([C@@H]2O[C@H](COP(=S)(S)OP(=O)(O)OP(=O)(O)OP(=S)(S)OC[C@H]3O[C@@H](n4ccc(=O)[nH]c4=O)[C@H](O)[C@@H]3O)[C@@H](O)[C@H]2O)c(=O)[nH]1 (some centres undefined)
Activity [8]: inactive | Activity [9]: Active | Activity [10]: Active | degraded at 120 h, 2000 µM [4]: 6% | Activity [11]: inactive | inhibition [12]: Active | degraded at 120 h, 2000 µM [6]: 9% | Stability [13]: Stable | inhibition [14]: 24% | inhibition [15]: 80 to 100% | inhibition [16]: 27%

Structure (SMILES): OP(O)(=S)S
Drug metabolism [17]: Metabolite_Detected | Drug metabolism [18]: Metabolite_Detected | Drug metabolism [2]: Metabolite_Detected

Drug metabolism [17]: Metabolite_Detected
Structure (SMILES): O=c1ccn([C@@H]2O[C@H](COP(=O)(O)O)[C@@H](O)[C@H]2O)c(=O)[nH]1

degraded at 120 h, 2000 µM [4]: 25% | half-life [19]: 11 days
Structure (SMILES): Nc1nc(SCc2ccccc2)nc2c1ncn2[C@@H]1O[C@H](COP(O)(=S)OP(=O)(O)OP(=O)(O)O)[C@@H](O)[C@H]1O (some centres undefined)

Structure (SMILES): O=c1ccn([C@@H]2O[C@H](COP(O)(=S)SCCS)[C@@H](O)[C@H]2O)c(=O)[nH]1 (some centres undefined)
Drug metabolism [17]: Metabolite_Detected | Drug metabolism [2]: Metabolite_Detected

Structure (SMILES): O=c1ccn([C@@H]2O[C@H](COP(O)(=S)S)[C@@H](O)[C@H]2O)c(=O)[nH]1 (some centres undefined)
Drug metabolism [17]: Metabolite_Detected | Drug metabolism [18]: Metabolite_Detected | Drug metabolism [2]: Metabolite_Detected

From ChEMBL document CHEMBL4177769, “Highly Selective and Potent Ectonucleotide Pyrophosphatase-1 (NPP1) Inhibitors Based on Uridine 5'-Pα,α-Dithiophosphate Analogues” (J Med Chem, 2018)
